What was measured:
[1] = Inhibition of PDE4 in PBMC (unknown origin) assessed as reduction in LPS-induced TNFalpha production incubated for 24 hrs by ELISA; conditions: Homo sapiens
[2] = Inhibition of PDE4 in human whole blood assessed as reduction in LPS-induced TNFalpha production incubated for 24 hrs by ELISA; type: tissue-based
How it was run: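 Human whole blood was preincubated with LPS (final 1 μg/mL) for 10 min at 37 °C with rocking. 200 μL was added to wells holding increasing inhibitor concentrations in 100% DMSO. Plates were incubated 24 h at 37 °C under agitation, then placed on ice, diluted with PBS and centrifuged at 800g, 4 °C, for 15 min before TNF-α measurement.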

[3] = biological target: T1, Adenosine receptor A1 (Homo sapiens, UniProt P30542); test: Antagonist activity at adenosine A1 receptor (unknown origin)
T1 sequence (P30542 whole entry): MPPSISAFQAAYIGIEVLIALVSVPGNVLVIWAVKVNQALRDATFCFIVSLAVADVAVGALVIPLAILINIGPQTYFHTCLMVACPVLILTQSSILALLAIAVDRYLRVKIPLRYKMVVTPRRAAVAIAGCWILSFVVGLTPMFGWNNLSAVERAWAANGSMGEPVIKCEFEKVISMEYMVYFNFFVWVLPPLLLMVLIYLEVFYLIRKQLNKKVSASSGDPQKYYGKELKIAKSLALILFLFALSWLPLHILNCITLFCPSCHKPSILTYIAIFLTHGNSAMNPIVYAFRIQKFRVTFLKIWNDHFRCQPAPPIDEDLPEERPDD

[4] = biological target: Adenosine receptor A2a (Homo sapiens, UniProt P29274); test: Antagonist activity at adenosine A2a receptor (unknown origin)
[5] = biological target: T2, Adenosine receptor A2b (Homo sapiens, UniProt P29275); test: Antagonist activity at adenosine A2b receptor (unknown origin)
T2 sequence (P29275 whole entry): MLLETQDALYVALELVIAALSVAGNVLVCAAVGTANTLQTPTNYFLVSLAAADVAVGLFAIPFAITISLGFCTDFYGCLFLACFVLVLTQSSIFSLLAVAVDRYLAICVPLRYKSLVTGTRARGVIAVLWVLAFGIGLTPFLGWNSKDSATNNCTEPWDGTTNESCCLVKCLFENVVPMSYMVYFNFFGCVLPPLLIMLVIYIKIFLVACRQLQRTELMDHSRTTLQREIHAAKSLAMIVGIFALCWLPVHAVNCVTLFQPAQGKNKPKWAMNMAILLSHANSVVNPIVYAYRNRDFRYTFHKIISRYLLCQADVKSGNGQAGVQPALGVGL

[6] = system: Rattus norvegicus; test: Anti-inflammatory activity in Sprague-Dawley rat assessed as inhibition of LPS-induced neutrophilia at 25 ug/kg, it administered as suspension with Penn-Century micro-sprayer aerosolizer dosed 1 hrs before LPS challenge and measured 5 hrs post dose; type: functional; conditions: inhaled or nasal
How it was run: (§1)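 Suspensions in PBS/0.2% Tween 80 were homogenized, with lower doses made by 1:10 dilutions. 0.2 mL was given intratracheally by MicroSprayer to isoflurane-anesthetized fasted male Sprague-Dawley rats (230–280 g). At 1 or 18 h, rats received nebulized LPS (30 mL of a 1:100 PBS dilution of 100 mg/10 mL stock) over 40 min. Four hours later, BAL neutrophils were counted by flow cytometry.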

[7] = Drug metabolism in human liver S9 fraction assessed as glucuronidation in presence of PAPS and UDPGA incubated for 20 mins; type: ADME, subcellular; conditions: read-out: Drug metabolism
[8] = system: Rattus norvegicus; test: Anti-inflammatory activity in Sprague-Dawley rat assessed as inhibition of LPS-induced neutrophilia at 100 ug/kg, it administered as suspension with Penn-Century micro-sprayer aerosolizer dosed 1 hrs before LPS challenge and measured 5 hrs post dose; type: functional; conditions: inhaled or nasal; how it was run: as §1
[9] = system: Rattus norvegicus; test: Anti-inflammatory activity in Sprague-Dawley rat assessed as inhibition of LPS-induced neutrophilia at 1000 ug/kg, it administered as suspension with Penn-Century micro-sprayer aerosolizer dosed 18 hrs before LPS challenge and measured 22 hrs post dose; type: functional; conditions: inhaled or nasal; how it was run: as §1
[10] = system: Rattus norvegicus; test: Anti-inflammatory activity in Sprague-Dawley rat assessed as inhibition of LPS-induced neutrophilia at 100 ug/kg, it administered as suspension with Penn-Century micro-sprayer aerosolizer dosed 18 hrs before LPS challenge and measured 22 hrs post dose; type: functional; conditions: inhaled or nasal; how it was run: as §1

Chain of Adenosine receptor A2a (P29274 whole entry): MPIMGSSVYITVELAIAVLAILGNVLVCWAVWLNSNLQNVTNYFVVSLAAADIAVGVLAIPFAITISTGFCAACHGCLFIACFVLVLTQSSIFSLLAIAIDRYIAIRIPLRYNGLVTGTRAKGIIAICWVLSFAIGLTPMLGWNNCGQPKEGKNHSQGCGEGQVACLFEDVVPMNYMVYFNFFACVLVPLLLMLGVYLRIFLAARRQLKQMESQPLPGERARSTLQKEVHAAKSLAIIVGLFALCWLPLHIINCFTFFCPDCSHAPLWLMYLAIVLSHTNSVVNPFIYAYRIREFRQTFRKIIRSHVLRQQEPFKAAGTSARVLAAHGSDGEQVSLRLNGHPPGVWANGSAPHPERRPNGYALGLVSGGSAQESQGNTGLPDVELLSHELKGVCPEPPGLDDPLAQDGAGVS

Row | IC50 [1] | IC50 [2] | IC50 [3] | IC50 [4] | IC50 [5] | SMILES | also measured
1 | 4.9 nM | 525 nM | 28 nM | 59 nM | 459 nM | CCn1nc(-c2cccc(-c3cccc(CC(=O)NCCCCCCCN(C)CCO)c3)c2)cc(NC(=O)Nc2c(Cl)cncc2Cl)c1=O | –
2 | 1.3 nM | 202 nM | – | – | – | CCn1nc(-c2cccc(-c3ccc(F)cc3O)c2)cc(NC(=O)Nc2c(Cl)cncc2Cl)c1=O | –
3 | 0.2 nM | 120 nM | – | – | – | CCn1nc(-c2cccc(-c3ccc(C(N)=O)cc3)c2)cc(NC(=O)Nc2c(Cl)cncc2Cl)c1=O | –
4 | 0.19 nM | – | 634 nM | > 1000 nM | > 1000 nM | CCn1nc(-c2cccc(-c3cc(C#N)cc(C(=O)NC4CC4)c3)c2)cc(NC(=O)Nc2c(Cl)cncc2Cl)c1=O | –
5 | 3.7 nM | – | – | – | – | CCn1nc(-c2cccc(Br)c2)cc(NC(=O)Nc2c(Cl)cncc2Cl)c1=O | –
6 | 0.88 nM | – | 81 nM | > 1000 nM | > 1000 nM | CCn1nc(-c2cccc(-c3cc(OCC4CC4)cc(C(=O)NCCN4CCCCC4)c3)c2)cc(NC(=O)Nc2c(Cl)cncc2Cl)c1=O | inhibition in vivo at 0.025 mg/kg [6]: 60%
7 | 11.6 nM | – | – | – | – | CCn1nc(-c2cccc(-c3cncc(C(=O)O)c3)c2)cc(NC(=O)Nc2c(Cl)cncc2Cl)c1=O | metabolised at 20 min [7]: 35%
8 | 0.24 nM | 57 nM | 13 nM | 41 nM | 206 nM | CCn1nc(-c2cccc(-c3cccc(C(=O)NCCCCCCCN(C)CCO)c3)c2)cc(NC(=O)Nc2c(Cl)cncc2Cl)c1=O | inhibition in vivo at 0.1 mg/kg [8]: 79%; inhibition in vivo at 1 mg/kg [9]: 27%
9 | 2.17 nM | – | 17 nM | 270 nM | 222 nM | CCn1nc(-c2cccc(-c3cccc(C(=O)O)c3)c2)cc(NC(=O)Nc2c(Cl)cncc2Cl)c1=O | metabolised at 20 min [7]: 9%
10 | 21 nM | – | – | – | – | CCn1nc(-c2ccccc2)c(C(C)=O)c(Nc2ccc(C(=O)O)cc2)c1=O | –
11 | 0.19 nM | 70 nM | 2 nM | 5 nM | – | CCn1nc(-c2cccc(-c3cccc(C(=O)NCCC4CCCN4C)c3)c2)cc(NC(=O)Nc2c(Cl)cncc2Cl)c1=O (configuration not stated) | inhibition in vivo at 0.1 mg/kg [8]: 70%; inhibition in vivo at 0.1 mg/kg [10]: 57%
12 | 1.4 nM | 75 nM | – | – | – | CCn1nc(-c2cccc(-c3ccccc3O)c2)cc(NC(=O)Nc2c(Cl)cncc2Cl)c1=O | metabolised at 20 min [7]: 1.7%
13 | 0.8 nM | – | – | – | – | CCn1nc(-c2cccc(-c3cccc(O)c3F)c2)cc(NC(=O)Nc2c(Cl)cncc2Cl)c1=O | –
14 | 0.31 nM | – | > 1000 nM | > 1000 nM | > 268 nM | CCn1nc(-c2cccc(-c3cc(C(=O)NCCO)cc(C(=O)NCCN4CCCCC4)c3)c2)cc(NC(=O)Nc2c(Cl)cncc2Cl)c1=O | inhibition in vivo at 0.025 mg/kg [6]: 33%
15 | 6.6 nM | – | – | – | – | CCn1nc(-c2cccc(-c3cc(C(=O)O)ccc3F)c2)cc(NC(=O)Nc2c(Cl)cncc2Cl)c1=O | –
16 | 26.3 nM | – | – | – | – | CCn1nc(-c2cccc(-c3ccc(F)c(C(=O)O)c3)c2)cc(NC(=O)Nc2c(Cl)cncc2Cl)c1=O | –
17 | 2.9 nM | 154 nM | – | – | – | CCn1nc(-c2cccc(-c3ccc(O)cc3F)c2)cc(NC(=O)Nc2c(Cl)cncc2Cl)c1=O | metabolised at 20 min [7]: 27%
18 | 10.3 nM | – | – | – | – | CCn1nc(-c2cccc(-c3ccccc3C(=O)O)c2)cc(NC(=O)Nc2c(Cl)cncc2Cl)c1=O | –
19 | 0.24 nM | – | 59 nM | > 1000 nM | > 1000 nM | CCOc1cc(C(=O)NC2CC2)cc(-c2cccc(-c3cc(NC(=O)Nc4c(Cl)cncc4Cl)c(=O)n(CC)n3)c2)c1 | inhibition in vivo at 0.025 mg/kg [6]: 26%
20 | 1.1 nM | 100 nM | – | – | – | CCn1nc(-c2cccc(-c3ccc(O)nc3)c2)cc(NC(=O)Nc2c(Cl)cncc2Cl)c1=O | –
21 | 0.35 nM | – | > 1000 nM | > 1000 nM | 95 nM | CCn1nc(-c2cccc(-c3cc(C(=O)NCCN4CCCCC4)cc(C(=O)NC4CC4)c3)c2)cc(NC(=O)Nc2c(Cl)cncc2Cl)c1=O | inhibition in vivo at 0.025 mg/kg [6]: 25%

— ChEMBL document CHEMBL3862036, “Biphenyl Pyridazinone Derivatives as Inhaled PDE4 Inhibitors: Structural Biology and Structure-Activity Relationships” (J Med Chem, 2016)
